High-throughput results: PubChem BioAssay, The Scripps Research Institute Molecular Screening Center
AHR act: AHR activators, primary screen, cell-based, luminescence, luciferase reporter, human | Aryl hydrocarbon receptor (Homo sapiens), P35869 | AHR-responsive luciferase reporter cells | activation, % at 5 µM | 320,000 tested, 2.5% active; in the data active = activation above about 47%;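 note: 0% = vehicle wells and 100% = reference agonist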
m5-HT2A agonist: mouse Htr2a agonists via beta-arrestin recruitment, primary screen, cell-based, luminescence; activation, % at 7.6 µM; 360,000 tested, 0.66% active; CHO-K1 mHTR2A beta-arrestin complementation; percent of 30 µM serotonin response; AID 624169, 2012; 5-hydroxytryptamine receptor 2A (Mus musculus), P35363;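 active = activation above a run cutoff, the mean activation of all tested compounds plus 3 SD, cut at about 14% in these data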;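 note: 0% = plate median of compound wells and 100% = 30 µM serotonin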
MC4R antagonist: MC4R antagonists of cAMP signaling, primary screen, cell-based, TR-FRET, antagonist arm of biased-ligand search; Melanocortin receptor 4 (Homo sapiens), P32245; MC4R-expressing cells, MTII-stimulated cAMP, LANCE TR-FRET; inhibition, % at 6.5 µM; 360,000 tested, 0.48% active;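 active = inhibition above its plate's cutoff, the mean of tested wells on that plate plus 3 SD, cut at about 29% in these data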;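 note: 0% = Melanotan II alone and 100% = Melanotan II plus saturating MCL0020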
Target sequence (P32245 whole entry, looked up): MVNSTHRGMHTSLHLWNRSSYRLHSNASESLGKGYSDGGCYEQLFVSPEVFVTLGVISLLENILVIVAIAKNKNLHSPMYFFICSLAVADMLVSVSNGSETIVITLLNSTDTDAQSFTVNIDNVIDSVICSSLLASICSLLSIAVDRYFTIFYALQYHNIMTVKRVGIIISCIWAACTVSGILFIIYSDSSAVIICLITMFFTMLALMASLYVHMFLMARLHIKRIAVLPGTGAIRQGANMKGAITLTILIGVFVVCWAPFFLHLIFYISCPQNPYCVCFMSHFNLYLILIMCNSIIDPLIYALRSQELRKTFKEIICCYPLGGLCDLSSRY
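Assay system: human MC4R-expressing U2OS cells; reagent: Melanotan II stimulation of cells; dosing: 6.5 µM single dose; timing: compound 30 min, challenge 1 h, detection 1 h; signal: TR-FRET cAMP assay; replicates: one well per compound, no replicates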
GAA850 FXN act: FXN promoter activators, primary screen, cell-based, luciferase luminescence, HEK293 lucGAA850 | HEK293 lucGAA850 FXN promoter luciferase reporter, 24 h; percent of 10 µM SAHA response | activation, % at 6 µM | 360,000 tested, 0.56% active;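 active = activation above the average of all compounds screened plus 3 SD, cutoff fixed separately per campaign, cut at about 7.5% in these data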;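 note: 0% = DMSO wells and 100% = 10 µM SAHA wells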
MC4R barr agon: MC4R agonists recruiting beta-arrestin, primary screen, cell-based, luminescence, agonist arm of biased-ligand search; 360,000 tested, 0.98% active; activation, % at 8.9 µM; AID 540308, 2011; U2OS MC4R beta-arrestin complementation; percent of melanotan II response, DMSO zero; Melanocortin receptor 4 (Homo sapiens), P32245;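 active = activation above a per-plate cutoff, the mean activation of sample wells on that plate plus 3 SD, cut at about 8% in these data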
AHR act cf: AHR activators, confirmation, cell-based, luminescence, luciferase reporter, human. shares compounds with AHR act. activation, % at 9 µM. human cells, AHR-responsive luciferase reporter. AID 2845, 2010. 2,300 tested, 87% active; in the data active = activation above about 49%;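 note: HepG2 hepatoma cells carrying a DRE-driven firefly luciferase reporter; 0% = vehicle wells and 100% = reference agonist wells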
PXR act counter: human PXR activators, counter-screen for AHR activator project, cell-based, luciferase luminescence; shares compounds with AHR act; cell-based PXR reporter; activation, % at 11.6 µM; 2,300 tested, 88% active; AID 434939, 2010; in the data active = activation above about 11%;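 note: human hepatoma DPX-2 cells expressing full-length human PXR; 0% = DMSO and 100% = reference agonist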
* marks the source's active call; other numbers are inactive results. A selection: hits, their analogues and other compounds. The true share with any hit is near 4.7%.

`Cn1c(-c2ccc3ccccc3n2)nc2cnccc21` gave AHR act 89*, m5-HT2A agonist -4, MC4R antagonist 9, GAA850 FXN act 4, MC4R barr agon -1, AHR act cf 119* and PXR act counter 23*.
`CC(=O)Nc1cccc(-c2nc3ccccc3s2)c1` gave AHR act 124*, m5-HT2A agonist 0, MC4R antagonist -3, GAA850 FXN act 6, MC4R barr agon 0, AHR act cf 99* and PXR act counter 20*.
Screening CCc1cc2cc(OC)ccc2nc1SCC(=O)NNC(=O)c1ccco1 returned AHR act 82*, m5-HT2A agonist 1, MC4R antagonist 8, GAA850 FXN act 1, MC4R barr agon 2, AHR act cf 16 and PXR act counter 14*.
For Cc1ccc(NC2=C(NC(=O)c3ccccc3)C(=O)c3ccccc3C2=O)cc1Cl the results were AHR act 104*, m5-HT2A agonist -5, MC4R antagonist -2, GAA850 FXN act -3, MC4R barr agon -4, AHR act cf 106* and PXR act counter 93*.
`COc1ccc(C(C)(O)c2nc(-c3ccccc3OC)cs2)cc1` (stereo not given) gave m5-HT2A agonist 5, MC4R antagonist -3, GAA850 FXN act 0 and MC4R barr agon -2.
Cc1ccccc1/C=c1\s/c(=C\C(=O)C(C)(C)C)[nH]c1=O was read as AHR act 119*, m5-HT2A agonist 6, MC4R antagonist 8, GAA850 FXN act -3, MC4R barr agon 4, AHR act cf 76* and PXR act counter 105*.
For CSc1ncnc2c1ncn2CCCNCC(c1ccccc1)c1ccccc1 the results were m5-HT2A agonist -10, MC4R antagonist 6, GAA850 FXN act -2 and MC4R barr agon 1.
Cc1cccc(C(=O)OCC(=O)N(CC(C)C)c2c(N)n(Cc3ccccc3)c(=O)[nH]c2=O)c1O was read as AHR act 1, m5-HT2A agonist 0, MC4R antagonist 1, GAA850 FXN act -1 and MC4R barr agon -5.
Cn1ccc2cc3c(cc21)CCN3C(=O)Nc1cccnc1 was read as AHR act 118*, m5-HT2A agonist -7, MC4R antagonist -2, GAA850 FXN act 1, MC4R barr agon 1, AHR act cf 83* and PXR act counter 31*.
Screening CC1CC(C)CN(C(=O)COC(=O)c2ccc(Cl)nc2)C1 (stereo not given) returned m5-HT2A agonist -2, MC4R antagonist 4, GAA850 FXN act 2 and MC4R barr agon 0.
For Cc1ccc(-n2sc3ccccc3c2=O)cc1 the results were AHR act 80*, m5-HT2A agonist 6, MC4R antagonist 2, GAA850 FXN act -4, MC4R barr agon 0, AHR act cf 74* and PXR act counter 30*.
O=C(NC(c1ccc2c(c1)OCO2)c1ccccn1)C1CCN(CCOc2ccccc2)CC1 (stereo not given) was read as m5-HT2A agonist 3, MC4R antagonist 5, GAA850 FXN act -1 and MC4R barr agon -2.
N=C1S/C(=C\c2ccco2)C(=O)N1c1nccs1 was read as AHR act 112*, m5-HT2A agonist -6, MC4R antagonist -1, GAA850 FXN act 3, MC4R barr agon -3, AHR act cf 111* and PXR act counter 10*.
Screening Nc1c(Cl)c(Cl)nc(C(=O)N/N=C/c2cccnc2)c1Cl returned AHR act 86*, m5-HT2A agonist -2, MC4R antagonist 2, GAA850 FXN act 2, MC4R barr agon 0, AHR act cf 78* and PXR act counter 40*.
COc1ccc(C(=O)NC2CCCc3ccccc32)cc1OC1CCN(C(C)=O)CC1 (stereo not given) was read as AHR act 5, m5-HT2A agonist 4, MC4R antagonist 4, GAA850 FXN act -3 and MC4R barr agon -1.
O=C(Nc1ccc(Br)cc1F)c1cccnc1 was read as AHR act 126*, m5-HT2A agonist 0, MC4R antagonist -3, GAA850 FXN act 1, MC4R barr agon -1, AHR act cf 60* and PXR act counter 26*.
`Cc1c(C(=O)Nc2nccs2)oc2ccc(Br)cc12` gave AHR act 86*, m5-HT2A agonist 0, MC4R antagonist -1, GAA850 FXN act 7, MC4R barr agon 5, AHR act cf 132* and PXR act counter 22*.
Screening c1nc(SSc2ncnc3nc[nH]c23)c2[nH]cnc2n1 returned m5-HT2A agonist 0, MC4R antagonist 13, GAA850 FXN act 1 and MC4R barr agon -1.
For CN(Cc1cccc(F)c1)C(=O)c1ccc2c(=O)n3c(nc2c1)CCC3 the results were AHR act -1, m5-HT2A agonist 1, MC4R antagonist -1, GAA850 FXN act 0 and MC4R barr agon -3.
`Cc1cc(OCCn2ccnc2)cc(C)c1Cl` gave AHR act 80*, m5-HT2A agonist -3, MC4R antagonist -6, GAA850 FXN act 1, MC4R barr agon -1, AHR act cf 55* and PXR act counter 16*.
`Cc1cccc(Nc2nc(-c3ccc(F)cc3)cs2)n1` gave AHR act 79*, m5-HT2A agonist -4, MC4R antagonist 6, GAA850 FXN act 6, MC4R barr agon 2, AHR act cf 111* and PXR act counter 10*.
For OC1C2COC(O2)C2OC(c3ccccc3)OC12 (stereo not given) the results were m5-HT2A agonist 1, MC4R antagonist 8, GAA850 FXN act 2 and MC4R barr agon 1.
For CN(C)c1ccc(-c2csc(C(C)(O)c3ccc(F)c(F)c3)n2)cc1 (stereo not given) the results were m5-HT2A agonist -7, MC4R antagonist 8, GAA850 FXN act -1 and MC4R barr agon 2.
`CC(C)OC(=O)c1nnc(Cc2ccc(F)cc2)o1` gave AHR act 91*, m5-HT2A agonist 0, MC4R antagonist 1, GAA850 FXN act 1, MC4R barr agon 0, AHR act cf 30 and PXR act counter 9.
CCCCNC(=S)N(C)/N=C/c1ccc2c(c1)OCO2 was read as AHR act 159*, m5-HT2A agonist 3, MC4R antagonist -5, GAA850 FXN act 3, MC4R barr agon 0, AHR act cf 68* and PXR act counter 26*.
